# Screening results as filed in PubChem BioAssay.
# Compounds with a hit are over-represented: about 5.1% of the library has one in this group of screens.
# APP 5'UTR act – activators of APP 5'UTR luciferase reporter, primary screen, SH-SY5Y cells. activation, % at 2 µM. SH-SY5Y APP 5'UTR luciferase reporter, luminescence; zero percent = DMSO vehicle wells. 190,000 tested, 1% active;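 active means activation above a set limit, based on mean plus 3 SD of controls, cut at about 140% in these data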
# STAT3 blocker – IL-6 driven STAT3 reporter inhibitors, primary screen, U3A cells, luciferase, luminescence, MLSCN library; IL-6 STAT3-luciferase reporter; host cell line lacks STAT1; inhibition, % at 5.5 µM; 190,000 tested, 0.89% active; AID 862, 2007;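 active means inhibition above the mean inhibition across all screened compounds plus 3 SD, cut at about 44% in these data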
# STAT3 act-1 – IL-6 driven STAT3 reporter potentiators, primary screen, U3A cells, luciferase, luminescence, MLSCN library. IL-6 STAT3-luciferase reporter; 100% = signal with IL-6 EC80 alone. activation (% of control), % at 5.6 µM. 190,000 tested, 0.91% active. AID 871, 2007;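 active means activation above the screen-wide mean of compound activation plus 3 SD, cut at about 130% in these data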
#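 system = STAT3-luciferase reporter U3A cells | reagent = IL-6 stimulus at 33 ng/mL final | timing = 1 h compound pre-exposure, 6 h IL-6 stimulation, 37 °C | measured by = luminescence | evaluation = % activation versus median of IL-6-stimulated wells | control set = IL-6-only wells as 100% reference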
# NF-kB neuron act – activators of NF-kB expression in neurons, primary screen, cell-based, HTS. human neuronal cells, NF-kB reporter expression; hits give high values. fold change at 12.5 µM. 190,000 tested, 1.6% active. AID 1239, 2008; in the data active means fold change above about 3.3
# STAT1 act-1 – STAT1 signaling activators, primary screen, cell-based, HTS, luciferase reporter | NIH 3T3 STAT1-luciferase reporter, IFN-gamma, luminescence; 100% = IFN-gamma alone, no compound | activation (% of control), % at 5.5 µM | 200,000 tested, 2.6% active | AID 932, 2007;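 active means activation above the screen-wide mean activation plus 3 SD, cut at about 130% in these data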
# STAT1 inh – STAT1 signaling inhibitors, primary screen, cell-based, HTS, luciferase reporter. inhibition, % at 5.5 µM. 200,000 tested, 0.35% active. AID 920, 2007. NIH 3T3 STAT1-luciferase reporter, IFN-gamma, luminescence;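 active means inhibition above a set limit, the mean inhibition across all tested compounds plus 3 SD, cut at about 34% in these data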
# STAT3 act-2 – STAT3 reporter potentiators, retest of hits, confirmation, U3A cells, luciferase, luminescence | shares compounds with STAT3 act-1 | IL-6 potentiation; U3A cells lack STAT1; 100 means same as IL-6 alone | potentiation (% of control), % at 5.7 µM | 1,200 tested, 64% active;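 active means percent activation of the STAT3 luciferase reporter above a set limit taken from the earlier primary screen, cut at about 130% in these data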
# NFkB act STAT3ct – NF-kB reporter activators in human cells, counter-screen for STAT3 activator project; shares compounds with STAT3 act-1; activation (% of control), % at 5.7 µM; 1,200 tested, 11% active; NF-kappaB reporter activation; in the data active means activation above about 120%;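 further: reporter induced by TNF-alpha stimulation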
# STAT1 act-2 – STAT1 reporter activators, IFN-gamma induced, counter-screen for STAT3 activator project, cell-based, NIH 3T3, luciferase luminescence. 1,200 tested, 13% active. shares compounds with STAT3 act-1. activation (% of control), % at 5.7 µM. NIH 3T3 STAT1-luciferase reporter;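 active means activation above the solvent-only control well mean plus 3 SD, set per screening run, cut at about 120% in these data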
# A number is an active result; - = inactive; . = no result given.
SMILES,APP 5'UTR act,STAT3 blocker,STAT3 act-1,NF-kB neuron act,STAT1 act-1,STAT1 inh,STAT3 act-2,NFkB act STAT3ct,STAT1 act-2
CC(=O)c1cc(C(=O)N2CCc3c([nH]c4ccccc34)C2CC(C)C)[nH]n1 (stereo not drawn),-,-,145.1,-,-,-,142.6,-,-
COc1ccc(N=Cc2sc3ccccc3c2Cl)cc1,-,-,136.8,-,-,-,-,-,132.2
COc1ccccc1-n1nc(C(=O)O)c2ccccc2c1=O,-,-,-,-,-,-,.,.,.
CC(=O)Nc1ccc(S(=O)(=O)Nc2nc3ccccc3nc2Nc2ccc3ccccc3c2)cc1,-,-,152,-,-,-,152,-,-
CC(=O)C1=C(O)C(=O)N(CCCn2ccnc2)C1c1ccc(C)cc1 (stereo not drawn),-,-,-,-,-,-,.,.,.
CSc1ccccc1NC(=O)C1CC(c2ccccc2O)=NO1 (stereo not drawn),-,-,137,-,-,-,-,-,-
O=C1C2C3CCC(C3NCc3ccccc3)C2C(=O)N1Cc1ccccc1 (stereo not drawn),-,-,-,-,-,-,.,.,.
Cc1nn(Cc2ccccc2)c(Cl)c1/C=C/C(=O)OCC(=O)N(C)C1CCS(=O)(=O)C1 (stereo not drawn),-,-,-,-,-,-,.,.,.
CC(=O)c1cccc2c(O)c(C3=Nc4ccccc4C3=O)[nH]c12,-,-,138,4.1,-,-,152,136,181
CCC(=O)N1CCN(c2ccccc2NC(=O)COc2ccccc2Cl)CC1,-,-,155.6,-,-,-,142.7,-,-
Cc1cc(-c2ccc(Br)s2)nc(-n2cccc2)n1,-,-,136,-,-,-,-,-,-
Cc1c(C(=O)Nc2ccc(Cl)cn2)oc2ccccc12,-,-,195.0,-,-,-,197.3,133.6,138.4
COc1ccc(C(=O)N2CCN(c3ccccn3)CC2)cc1[N+](=O)[O-],-,-,-,-,-,-,.,.,.
COc1cccc(C(=O)NC(=S)Nc2ccccc2N2CCCC2)c1,-,-,147,-,-,-,141,-,-
COCCNc1nnc(SCC(=O)c2c[nH]c3ccccc23)s1,-,-,141,-,-,-,136,-,-
Cc1c(C(=O)Nc2ccc3c(c2)OCO3)sc2ncn(CC(=O)N3CC(C)CC(C)C3)c(=O)c12 (stereo not drawn),.,-,-,-,-,-,.,.,.
O=C(Nc1ccc(Cl)c(Cl)c1)c1ccncc1,-,-,-,-,-,-,.,.,.
c1ccc2c(c1)[nH]c1c(N3CCOCC3)ncnc12,-,-,140,-,-,-,134,-,-
COc1cccc(-n2c(SCC(=O)Nc3cc(C)on3)nc3c([nH]c4ccccc43)c2=O)c1,-,-,144,-,-,-,135,-,-
CCOc1ccccc1C(=O)NN1C(=O)CCC1=O,-,-,143,-,-,-,155,-,-
Cc1cc(C)c2oc(C(=O)Nc3ccc(S(=O)(=O)N4CCCC(C)C4)cc3)cc(=O)c2c1 (stereo not drawn),-,-,-,-,-,-,.,.,.
COC(=O)c1sccc1NC(=O)c1cc(C)on1,-,-,151,-,-,-,135,-,-
COc1ccccc1OCc1ccc(C(=O)N(C)C)o1,-,-,-,-,-,-,.,.,.
COc1ccc(C2c3[nH]c4ccccc4c3CCN2C(=O)c2cc3ncccn3n2)c(F)c1 (stereo not drawn),-,-,146.4,-,-,-,148.9,-,-
NC(=O)CSc1nc2ccccc2c(=O)n1Cc1ccco1,-,-,-,-,-,-,.,.,.
SMILES,APP 5'UTR act,STAT3 blocker,STAT3 act-1,NF-kB neuron act,STAT1 act-1,STAT1 inh,STAT3 act-2,NFkB act STAT3ct,STAT1 act-2
CC1(C)C2CC=C(/C=N/NC(=S)Nc3cccnc3)C1C2 (stereo not drawn),-,-,-,-,-,-,.,.,.
CN(C)c1ccc(P(=O)(Nc2cccc(C(F)(F)F)c2)N2CCOCC2)c(NC(=O)c2cccs2)c1 (stereo not drawn),-,-,140,-,-,-,-,-,-
COc1ccc(C(C)=O)cc1CSc1nnc(-c2ccccc2O)n1-c1ccccc1,-,-,-,-,-,-,.,.,.
CCOC(=O)CC(C#N)c1cn(C)c2ccccc12 (stereo not drawn),-,-,145.2,-,-,-,-,-,-
COc1ccc(COc2cc(-c3cccc(OC)c3)nc3ccc(NC(C)=O)cc23)cc1,-,-,-,-,-,-,.,.,.
O=C1c2ccccc2N2C(=O)c3ccccc3[C@H]2N1c1ccccc1,-,-,-,-,-,-,.,.,.
Cc1ccccc1C1CCCN(Cc2nc(CC3CC3)no2)C1 (stereo not drawn),-,-,-,-,-,-,.,.,.
CCc1cc2c(=O)n(-c3ccccc3)cnc2s1,.,-,-,-,-,-,.,.,.
[O-]/[N+](=C/c1cccnc1)c1ccc(Br)cc1,-,-,-,-,-,-,.,.,.
COc1ccc(CCn2c(C)cc(C(=O)CSc3nc(N)cc(=O)[nH]3)c2C)cc1,-,-,-,-,-,-,.,.,.
CCN1/C(=C/c2cc[n+](CCCS(=O)(=O)[O-])c3ccccc23)Sc2ccccc21,-,-,-,-,-,-,.,.,.
O=C(COC(=O)CCc1nc2ccccc2c(=O)[nH]1)NC(=O)NC1CCCC1,-,-,-,-,-,-,.,.,.
Cc1nc(/N=C(\N)Nc2ccccc2)nc2ccccc12,-,-,165,-,-,-,157,-,-
CC1CN(C(=O)Nc2ccc(Br)cc2Cl)CC(C)O1 (stereo not drawn),-,-,-,-,-,-,.,.,.
Cc1nn(-c2ccc(Cl)c(Cl)c2)c(=O)c2ccccc12,-,-,146,-,-,-,138,123,134
COc1cc(/C=N/Nc2snc(SC)c2C#N)ccc1O,-,-,148,-,-,-,136,-,-
CC(C)CNC(=S)NC(=O)c1ccc(Cl)cc1Cl,-,-,-,-,-,-,.,.,.
CCOc1ccc(/C=N/n2c(SC)nnc(C(C)(C)C)c2=O)cc1,-,-,-,-,-,-,.,.,.
COc1cc(N/C(N)=N/c2nc(C)cc(C)n2)c(OC)cc1Cl,-,-,-,-,-,-,.,.,.
